Converted amounts (≈) assume the structure as drawn. The source made the active and inactive calls. No cut-off for these calls is given here.
Experiments:
HEK293 = assay: Cytotoxicity against HEK293 cells measured after 24 hrs by MTT assay; assay type: cell-based; conditions: Homo sapiens, HEK293, 24 h
How it was run: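 HEK 293 cells, 4000/well, seeded overnight in DMEM + 10% FBS at 37°C in CO2; compound dose series for 24 h (final DMSO <0.5%, DMSO-only control). MTT at 1 mg/mL final for 3 h, formazan dissolved in DMSO, absorbance 595 nm; IC50 from triplicate OD data.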

[1] = Antibacterial activity against Arthrobacter chlorophenolicus A6MTCC3706 by broth microdilution assay; assay type: functional; conditions: Pseudarthrobacter chlorophenolicus
How it was run: (§1)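 Broth microdilution per CLSI; 5×10^5 cfu/mL bacteria in LB broth; compounds from DMSO stocks, final DMSO under 0.6%, with DMSO control. Plates incubated at the strain's recommended growth temperature and time; growth read as OD600.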

Staphylococcus aureus = assay: Antibacterial activity against Staphylococcus aureus MTCC737 measured after 6 hrs by broth microdilution assay; assay type: functional; conditions: MTCC737, 6 h; how it was run: as §1
Escherichia coli = assay: Antibacterial activity against Escherichia coli MTCC1916 by broth microdilution assay; assay type: functional; how it was run: as §1
[2] = tested on: Staphylococcus epidermidis; assay: Antibacterial activity against Staphylococcus epidermidis MTCC3615 by broth microdilution assay; assay type: functional; how it was run: as §1
Pseudomonas aeruginosa = assay: Antibacterial activity against Pseudomonas aeruginosa MTCC1688 by broth microdilution assay; assay type: functional; how it was run: as §1
Calf thymus DNA [3] = assay: Binding affinity to calf thymus DNA by isothermal titration calorimetric analysis; assay type: nucleic-acid assay; conditions: Bos taurus
DNA [4] = assay: Inhibition of ethidium bromide binding to Staphylococcus aureus DNA by fluorescence assay; assay type: nucleic-acid assay
How it was run: (§2)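 Fluorescence intercalator displacement: S. aureus genomic DNA 10 µM plus EtBr 5 µM in 10 mM NaP pH 7, 10 mM NaCl, 1% DMSO, at 25 and 37 °C; titrated with 2.5–100 µM compound. Excitation 480 nm, emission 520–700 nm, inner-filter corrected, triplicates; Stern–Volmer analysis, F0/F = 1 + Ksv[Q].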

[5] = Binding affinity to pCDNA 3.1 (unknown origin) assessed as DNA unwinding effect at 1:1 compound to DNA ratio measured after 16 hrs by EtBr staining agarose gel shift assay
How it was run: (§3)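 pCDNA3.1 plasmid (amplified in E. coli DH5α), 40 µM, in 50 mM NaP pH 7, 10 mM NaCl, mixed with compound at set compound:DNA base-pair ratios; 16 h at 37°C. Run on 1% agarose at 50 V ~3 h, stained with EtBr 1 µg/mL for 5 min, imaged.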

Calf thymus DNA [6] = assay: Binding affinity to calf thymus DNA assessed as change in B-DNA structure at 265 nm by circular dichroism method; assay type: nucleic-acid assay; conditions: Bos taurus
Calf thymus DNA [7] = assay: Binding affinity to calf thymus DNA assessed as appearance of induced CD at […] by circular dichroism method; assay type: nucleic-acid assay; conditions: Bos taurus
[8] = Binding affinity to pCDNA 3.1 (unknown origin) assessed as DNA condensation at 5:1 compound to DNA ratio measured after 16 hrs by EtBr staining agarose gel shift assay; how it was run: as §3
DNA [9] = assay: Inhibition of ethidium bromide binding to Staphylococcus aureus DNA assessed as Stern-Volmer quenching constant by fluorescence assay; assay type: nucleic-acid assay; how it was run: as §2
[10] = Binding affinity to pCDNA 3.1 (unknown origin) assessed as DNA unwinding effect at 5:1 compound to DNA ratio measured after 16 hrs by EtBr staining agarose gel shift assay; how it was run: as §3

SMILES | IC50 (HEK293) [µg/mL] | MIC [1] [µg/mL] | MIC (Staphylococcus aureus) [µg/mL] | MIC (Escherichia coli) [µg/mL] | MIC [2] [µg/mL] | MIC (Pseudomonas aeruginosa) [µg/mL] | Ka (Calf thymus DNA [3]) [×10⁴ /M] | inhibition (DNA [4]) | Activity [5] | Activity (Calf thymus DNA [6]) | Activity (Calf thymus DNA [7]) | Activity [8] | KSV (DNA [9]) [×10⁴ /M] | Activity [10]
CN1CCN(CCCNc2nc3cc([N+](=O)[O-])ccc3nc2NCc2ccc(C(F)(F)F)cc2)CC1 | 9.53 (≈ 18.9 µM) | 1.76 (≈ 3.5 µM) | 3.78 (≈ 7.51 µM) | 3.78 (≈ 7.51 µM) | 3.78 (≈ 7.51 µM) | > 250 | – | – | – | – | – | – | – | –
COc1ccc(CNc2nc3ccc([N+](=O)[O-])cc3nc2NCCCN(C)C)cc1 | 38.6 (≈ 94 µM) | 4.1 (≈ 9.99 µM) | 10.3 (≈ 25 µM) | > 200 | 5.13 (≈ 12.5 µM) | > 200 | – | – | – | – | – | – | – | –
Cc1ccc(CNc2nc3ccc([N+](=O)[O-])cc3nc2NCCCN(C)C)cc1 | 15.8 (≈ 40 µM) | 2.76 (≈ 7 µM) | 5.92 (≈ 15 µM) | 110 (≈ 279 µM) | 3.94 (≈ 9.99 µM) | > 200 | – | – | – | – | – | – | – | –
O=[N+]([O-])c1ccc2nc(NCc3ccc(C(F)(F)F)cc3)c(N3CCNCC3)nc2c1 | 9.61 (≈ 22.2 µM) | 4.32 (≈ 9.99 µM) | 3.03 (≈ 7.01 µM) | 4.32 (≈ 9.99 µM) | 4.32 (≈ 9.99 µM) | 10.8 (≈ 25 µM) | – | – | – | – | – | – | – | –
CN(C)CCCNc1nc2cc([N+](=O)[O-])ccc2nc1NCc1cc(C(F)(F)F)cc(C(F)(F)F)c1 | 4.32 (≈ 8.36 µM) | 1.81 (≈ 3.5 µM) | 1.03 (≈ 1.99 µM) | > 250 | 0.52 (≈ 1.01 µM) | > 250 | 9.9 | Dose-dependent effect | Active | Dose-dependent effect | Dose-dependent effect | Active | 2 | –
Cc1ccccc1CNc1nc2ccc([N+](=O)[O-])cc2nc1NCCCN(C)C | 27.6 (≈ 70 µM) | 6.9 (≈ 17.5 µM) | 4.93 (≈ 12.5 µM) | 75.6 (≈ 192 µM) | 7.89 (≈ 20 µM) | > 200 | – | – | – | – | – | – | – | –
CN1CCN(c2nc3cc([N+](=O)[O-])ccc3nc2NCc2ccc(C(F)(F)F)cc2)CC1 | 6.99 (≈ 15.7 µM) | 4.46 (≈ 9.99 µM) | 4.46 (≈ 9.99 µM) | > 220 | 4.46 (≈ 9.99 µM) | > 220 | – | – | – | – | – | – | – | –
CN(C)CCCNc1nc2cc([N+](=O)[O-])ccc2nc1NCc1ccc(F)cc1 | 4.28 (≈ 10.7 µM) | 3.98 (≈ 9.99 µM) | 7.97 (≈ 20 µM) | 86.3 (≈ 217 µM) | 5.98 (≈ 15 µM) | > 200 | – | – | – | – | – | – | – | Active
CS[C@@H]1SC[C@H]2C(=O)N(C)[C@@H](C(C)C)C(=O)OC[C@@H](NC(=O)c3cnc4ccccc4n3)C(=O)N[C@@H](C)C(=O)N(C)[C@@H]1C(=O)N(C)[C@@H](C(C)C)C(=O)OC[C@@H](NC(=O)c1cnc3ccccc3n1)C(=O)N[C@@H](C)C(=O)N2C | 0.014 (≈ 0.0127 µM) | 0.07 (≈ 0.0636 µM) | 0.04 (≈ 0.0363 µM) | 21 (≈ 19.1 µM) | 0.02 (≈ 0.0182 µM) | > 200 | – | – | – | – | – | – | – | –
CN(C)CCCNc1nc2cc([N+](=O)[O-])ccc2nc1NCc1ccc(Br)cc1 | 9.63 (≈ 21 µM) | 2.29 (≈ 4.99 µM) | 3.45 (≈ 7.51 µM) | 4.59 (≈ 9.99 µM) | 3.45 (≈ 7.51 µM) | > 230 | – | – | – | – | – | – | – | –

— ChEMBL document CHEMBL4373710, “DNA Structural Alteration Leading to Antibacterial Properties of 6-Nitroquinoxaline Derivatives” (J Med Chem, 2019)
